# Assay outcomes as filed in PubChem BioAssay.
# FLuc inhib CS – inhibits firefly luciferase, flagging false hits in luciferase inhibition screens | 1.5% of 200,000 active | P08659 | ATPLite firefly luciferase biochemical luminescence, 10 min | inhibition, % at 10 µM;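 active = inhibition above about 50% when tested at 10 µM, limit read from the data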
# Target sequence (P08659 whole entry, looked up): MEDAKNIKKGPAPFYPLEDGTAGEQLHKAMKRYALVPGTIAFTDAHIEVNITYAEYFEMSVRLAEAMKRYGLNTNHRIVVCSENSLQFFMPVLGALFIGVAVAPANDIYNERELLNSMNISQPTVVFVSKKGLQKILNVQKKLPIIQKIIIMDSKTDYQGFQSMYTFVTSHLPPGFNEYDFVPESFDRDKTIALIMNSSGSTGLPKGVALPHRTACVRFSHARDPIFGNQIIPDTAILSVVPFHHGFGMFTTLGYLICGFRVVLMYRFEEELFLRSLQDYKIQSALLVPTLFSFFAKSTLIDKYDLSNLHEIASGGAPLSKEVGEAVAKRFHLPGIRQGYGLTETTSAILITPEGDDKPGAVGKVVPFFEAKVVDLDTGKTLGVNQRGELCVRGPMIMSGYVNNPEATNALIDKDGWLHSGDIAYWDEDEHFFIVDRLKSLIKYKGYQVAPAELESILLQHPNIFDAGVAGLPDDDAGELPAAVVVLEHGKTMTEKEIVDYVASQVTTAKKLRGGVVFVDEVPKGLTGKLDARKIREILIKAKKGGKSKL
# PPC-1+TRAIL kill – PPC-1 cancer cell killing with TRAIL present | PPC-1 cells + TRAIL, ATPLite viability luminescence | cell killing (% activity), % at 4 µM or 5 µM | 0.41% of 220,000 active | AID 1443;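 active = cell killing above 50% in the first pass at 4 µM, then a duplicate retest at 5 µM averaging 50% or more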
# HSP90 refold inh – blocks HSP90-mediated luciferase refolding in reticulocyte lysate | inhibition, % at 5.6 µM | Rabbit reticulocyte lysate, luciferase refolding luminescence, 3 h | AID 1789 | 0.91% of 290,000 active;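 active = inhibition above the screen-wide mean plus 3 SD, computed separately per campaign, cut at about 16% in these data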;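 also: inhibitors lower the luminescence because luciferase stays unfolded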
# FLuc stim CS – affects firefly luciferase, flagging false hits in luciferase stimulation screens | AID 1027 | ATPlite luciferase biochemical, luminescence, 10 min; 0 = ATP-free wells, 1 = DMSO control | activation factor at 10 µM | P08659 | 200,000 tested, under 10 active;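 active = luciferase activation factor, scaled between plate controls, of at least 2 with compound at 10 µM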
#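 assay system = Luciferase/luciferin detection reagent, cell-free biochemical luciferase assay | also added = ATP substrate | times = 10 min post-reagent at room temperature | measured by = luminescence from luciferase reaction | measure = luciferase activation, seen as luminescence increase over controls | benchmarks = low control with PBS replacing ATP, high control enzyme plus ATP without compound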
# TRAIL sens C8 – sensitizes caspase-8 expressing cells to TRAIL; inhibition (viability loss, TRAIL sensitization), % at 10 µM; NB7+C8 cells + TRAIL, ATPlite viability luminescence; 1% of 360,000 active;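 active = compounds causing at least 50% loss of cell viability in the single-dose screen, relative to plate controls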
# HSP90 inh confirm – confirmation of HSP90 inhibitors | shares compounds with HSP90 refold inh | rabbit reticulocyte lysate, luciferase refolding luminescence, 3 h | inhibition, % at 5.9 µM | 64% of 2,300 active | AID 1846; in the data active = inhibition above about 18%
# FLuc counter – firefly luciferase inhibition, HSP90 counter-screen | inhibition, % at 5.9 µM | purified native firefly luciferase, luminescence | AID 1847 | shares compounds with HSP90 refold inh | 48% of 2,300 active;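 active = inhibition above the mean inhibition of all tested sample wells plus 3 SD, cut at about 10% in these data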
# Numbers stand for hits; i = inactive; nt = not tested or not shown. The list is not random: actives were taken first. Their share in the collection is about 2%.
SMILES,FLuc inhib CS,PPC-1+TRAIL kill,HSP90 refold inh,FLuc stim CS,TRAIL sens C8,HSP90 inh confirm,FLuc counter
NS(=O)(=O)c1ccc(NC(=O)c2ccc3c(c2)CCCC3)cc1,nt,nt,i,nt,i,nt,nt
Cc1cccc(C)c1-n1nnnc1C(c1ccnc2ccccc12)N(CCN(C)C)Cc1ccccc1 (centres undefined),nt,nt,nt,nt,i,nt,nt
Cc1oc(-c2ccc3c(c2)OCCO3)cc1C(=O)O,62,i,96,i,i,101,91
S=C1NCCOCCNC(=S)NCCOCCOCCN1,i,i,i,i,i,nt,nt
O=C(Nc1ncc([N+](=O)[O-])s1)c1cccc([N+](=O)[O-])c1,nt,i,16,nt,i,60,34
CCOC(=O)c1ccc(NC(=O)c2cnccn2)cc1,i,i,i,i,i,nt,nt
CCc1ccc(C(=O)Cn2ccsc2=N)cc1,nt,nt,21,nt,59,i,i
O=C(O)c1ccc(N/N=C/c2c(F)cccc2Cl)cc1,nt,nt,80,nt,i,82,76
Cc1ccccc1OCC(=O)N(CC(C)C)c1c(N)n(CC(C)C)c(=O)[nH]c1=O,nt,i,45,nt,i,i,i
COc1cc(/C=N/Nc2nncc3ccccc23)cc(OC)c1OC,nt,nt,i,nt,i,nt,nt
CCOC(=O)C1CCN(c2c(Nc3ccc(C)c(C)c3)c(=O)c2=O)CC1,nt,i,i,nt,i,nt,nt
Cc1ccc(NC(=O)c2ccc3c(c2)OCCO3)cc1C,nt,nt,42,nt,76,68,61
CCCN(C)C1CN(Cc2cn(Cc3ccc(F)cc3)nn2)S(=O)(=O)C1 (centres undefined),nt,nt,nt,nt,i,nt,nt
O=C(O)C1C=CC(C(=O)O)c2ccccc21 (centres undefined),nt,nt,nt,nt,i,nt,nt
CC(=O)Nc1ccccc1OCC(=O)c1cc(C)n(Cc2cccs2)c1C,i,i,47,i,i,69,i
O=[N+]([O-])c1ccc(O)c(C=Nc2ccc3nc(-c4ccccc4)[nH]c3c2)c1,i,i,i,i,i,nt,nt
Nc1cc2nsnc2cc1Br,i,i,25,i,96,i,i
COc1cccc(C2=NN(C(=O)C3CC3)C(O)(C(F)(F)F)C2)c1 (centres undefined),nt,nt,nt,nt,i,nt,nt
Cc1ccc(/C=C/c2nnc(-c3ccc(C)cc3)o2)cc1,i,i,32,i,i,i,i
O=[N+]([O-])c1ccc2nc(/C=C/c3ccc(Cl)cc3)[nH]c2c1,i,i,28,i,i,i,i
C[C@H](O)[C@@H]1C(=O)N2CCc3ccc(N4CCOCC4)cc3[C@@H]2C[C@@H]1N(C)C(=O)Nc1ccccc1,nt,nt,nt,nt,i,nt,nt
Cc1ccc(C(=O)Nc2ccc3c(c2)OCCO3)c(C)c1,nt,nt,65,nt,87,82,77
Cc1nnc(N/N=C/c2cc(C)n(-c3ccc(F)cc3)c2C)n1N,i,i,19,i,i,i,i
COCCCN=C1NN=C(c2cc(C)n(Cc3ccccc3Cl)c2C)CS1,i,i,21,i,i,48,23
CCOc1cccc(/C=N/NC(=S)Nc2ccccc2[N+](=O)[O-])c1O,i,i,75,i,53,71,34
SMILES,FLuc inhib CS,PPC-1+TRAIL kill,HSP90 refold inh,FLuc stim CS,TRAIL sens C8,HSP90 inh confirm,FLuc counter
O=C(Oc1ccc2ccccc2c1Cl)N1CCCC1,i,i,i,i,i,nt,nt
Cn1c(/N=C/c2cc(Cl)ccc2O)nc2ccccc21,i,i,i,i,nt,nt,nt
O=C(NNC(=S)NC(=O)c1cccnc1)c1ccc(F)cc1,nt,i,28,nt,i,i,i
C=CCOC(=O)c1sc(NC(=O)c2ccc(OC)cc2)nc1C,i,i,54.6,i,i,60.3,i
COCCNC(=O)C1(C)CCCN(C(=O)c2cccnc2SC)C1 (centres undefined),nt,nt,nt,nt,i,nt,nt
COCCN=C1NN=C(c2cc(C)n(CC3CCCO3)c2C)CS1 (centres undefined),i,i,i,i,i,nt,nt
O=C(CN1CCN(S(=O)(=O)c2ccc3c(c2)OCCO3)CC1)Nc1cccc(F)c1,nt,nt,nt,nt,i,nt,nt
Cc1cc(N2CCOCC2)n2ncc(-c3ccc(Cl)cc3)c2n1,nt,i,35.2,nt,i,48.3,55.4
Cc1cc(C(=O)COC(=O)c2n[nH]c3ccccc23)c(C)n1CC1CCCO1 (centres undefined),92,i,52,i,72,55,54
Cc1cc2nc(-c3cccnc3SCC(=O)NC(C)C)[nH]c2cc1C,70,i,34,i,i,i,i
CSc1nnc(NC(=O)c2ccc3c(c2)OCO3)s1,nt,nt,54,nt,74,82,72
Cc1cc(NC(=O)c2cccc(Cl)c2)n[nH]1,nt,nt,nt,nt,i,nt,nt
COc1ccc(Nc2cc(Nc3ccccc3)ncn2)cc1,nt,nt,i,nt,i,nt,nt
Cn1cccc1C(=O)NC(=O)COC(=O)CNC(=O)CNC(=O)c1ccc(Cl)cc1Cl,i,i,i,i,i,nt,nt
Cc1cc(N2CCCCC2)n2ncc(-c3ccccc3)c2n1,67,i,37,i,48,50,54
COc1cc(/C=N/Nc2ccc(Cl)c(C(=O)O)c2)ccc1OC(=O)c1ccc(F)cc1,nt,nt,60,nt,i,73,i
COc1cccc(C(=O)N2CCN(C(=O)C3COc4ccccc4O3)CC2)c1 (centres undefined),nt,nt,i,nt,i,nt,nt
O=C([C@H]1O[C@@H](n2ccc(=O)[nH]c2=O)[C@H](O)[C@@H]1O)N1CCSC1,nt,nt,nt,nt,i,nt,nt
COc1ccc(-n2c(=S)[nH]c3cc(C(=O)NCCCN4CCOCC4)ccc3c2=O)cc1OC,nt,nt,i,nt,i,nt,nt
CN(C)c1ccc(NC(=O)c2cnsn2)cc1,72,i,26,i,i,48,40
Cc1[nH]c2ccccc2c1CC#N,nt,i,i,nt,i,nt,nt
COc1ccc(/C(C)=N/NC(=O)Cn2nc([N+](=O)[O-])cc2C)cc1,nt,i,30.1,nt,i,i,i
Cc1csc(NC(=O)c2cnc3ccccc3n2)n1,nt,nt,43,nt,i,53,40
Cc1ccc(CSCC(Nc2ccc(C(=O)O)cc2[N+](=O)[O-])C(=O)O)cc1 (centres undefined),i,i,25,i,i,i,i
O=C(O)c1ccc(/C=N/Nc2ccc(F)cc2F)cc1,i,i,46,i,i,78,58
SMILES,FLuc inhib CS,PPC-1+TRAIL kill,HSP90 refold inh,FLuc stim CS,TRAIL sens C8,HSP90 inh confirm,FLuc counter
O=C(CN(Cc1ccco1)C(=O)CNS(=O)(=O)c1ccc(Cl)cc1)NCc1ccco1,nt,nt,55,nt,i,i,i
CCCCCOC(=O)Nc1nnc(CCCCC)s1,i,i,i,i,i,nt,nt
Cc1ccc(C(=O)Nc2ccsc2C(=O)O)cc1,nt,nt,18,nt,i,i,i
O=C(O)c1ccc(Oc2c(C(F)(F)F)oc3cc(O)ccc3c2=O)cc1,i,i,31,i,i,i,i
Oc1ccccc1C1SC(c2ccccc2O)SC(c2ccccc2O)S1 (centres undefined),nt,nt,nt,nt,i,nt,nt
C#CCOCCOCCOCCNc1nc(N2CCN(C(=O)CCCCCCCCCCNC(=O)Cn3cc(CCCCCN)nn3)CC2)nc(N2CCN(C(=O)CCCCCCCCCCNC(=O)[C@H](CO)n3cc(CCCCCN)nn3)CC2)n1,nt,nt,nt,nt,i,nt,nt
CCOC(=O)c1cc(CC)sc1NC(=O)CN1CCN(C(=O)c2ccco2)CC1,nt,nt,i,nt,i,nt,nt
COc1cccc(Sc2nc(-c3ccccc3)ncc2S(C)(=O)=O)c1,nt,nt,26.5,nt,i,i,14.2
O=C(Nc1ccc(F)cc1F)c1ccc2c(c1)OCCO2,nt,nt,23,nt,i,32,12
